This note sets out measurements from ChEMBL document CHEMBL1156919, “Synthesis and induction of apoptosis signaling pathway of ent-kaurane derivatives” (Bioorg Med Chem, 2010).

The experiment concerns RAW264.7. The experiment is described as follows: Cytotoxicity against mouse RAW264.7 cells assessed as reduction in cell viability after 24 hrs by MTT assay. The experiment is classed as functional, cell-based. The note with it: RAW264.7, 24 h. A digest of the protocol: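 RAW 264.7 mouse macrophage line kept in RPMI 1640 with 10% FBS, L-glutamine and antibiotics. Treated with 1–100 μM for 24 h, then MTT at 37 °C for 4 h. Formazan taken up in DMSO and read at 540 nm. Triplicate, at least three independent experiments. IC50 is the concentration giving 50% loss of viability relative to untreated cells.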
(In general: Tetrazolium assays rely on reduction of a dye to a coloured formazan, in cell work by metabolically active cells.)

Molecules are shown by their SMILES.

Usually IC50 stands for the concentration that gives 50% inhibition. For the molecule `COC(=O)[C@]1(C)CCC[C@@]2(C)[C@@H]3CC[C@@H]4C[C@@]3(CC[C@@H]21)C[C@H]4C` [DIHYDRO KAURENOIC ACID METHYL ESTER], the IC50 turned out to be 75 µM.

Consider `COC(=O)[C@]1(C)CCCC2(C)[C@@H]3CC[C@@H]4C[C@@]3(CC[C@@H]21)C[C@]41CO1` (stereo not given in full), for which the IC50 is more than 100 µM.

With `C=C1[C@@H]2CC[C@H]3[C@]4(C)CCC[C@@](C)(C(=O)O)[C@H]4CC[C@]3(C2)[C@H]1OC(C)=O`, the IC50 amounted to 25 µM.

Turning to `C=C1C(=O)[C@@]23CC[C@H]4[C@@](C)(CCC[C@@]4(C)C(=O)O)[C@@H]2CC[C@@H]1C3`, the IC50 was found to be 35 µM.

Turning to `C=C1C[C@@]23CC[C@@H]4[C@](C)(C(=O)OC)CCC[C@@]4(C)C2=CC[C@@H]1C3` [GRANDIFLORENIC ACID METHYL ESTER], the IC50 came to 35 µM.

For `COC(=O)[C@]1(C)CCC[C@@]2(C)[C@@H]3CC[C@@H]4C[C@@]3(CC[C@@H]21)C[C@@]4(C)OC`, the IC50 was more than 100 µM.

For `COC(=O)[C@]1(C)CCC[C@@]2(C)[C@@H]3CC[C@@H]4C[C@@]3(CC[C@@H]21)C[C@]4(O)CO`, the IC50 was 10 µM.

Consider `C=C1C[C@@]23CC[C@H]4[C@@](C)(CCC[C@@]4(C)C(=O)O)[C@@H]2CC[C@@H]1C3` [KAURENOIC ACID], for which the IC50 was more than 100 µM.

In the case of `C=C1C[C@@]23CC[C@H]4[C@@](C)(CCC[C@@]4(C)C(=O)OC)[C@@H]2CC[C@@H]1C3` [KAURENOIC ACID METHYL ESTER], the IC50 amounted to 75 µM.

With `C=C1[C@@H]2CC=C3[C@@](CC[C@@H]4[C@](C)(C(=O)OC)CCC[C@@]34C)(C2)[C@H]1OC(C)=O`, the IC50 came to 35 µM.

For the molecule `COC(=O)[C@]1(C)CCC[C@@]2(C)[C@@H]3CC[C@@H]4C[C@@]3(CC[C@@H]21)C(=O)C41CCN=N1` (stereo not given in full), the IC50 was 100 µM.

As for `C=C1C[C@@]23CC[C@@H]4[C@](C)(CO)CCC[C@@]4(C)C2=CC[C@@H]1C3`, the IC50 came out at 35 µM.

Take `C=C1[C@@H]2CC[C@H]3[C@]4(C)CCC[C@@](C)(C(=O)OC)[C@H]4CC[C@]3(C2)[C@H]1O`: the IC50 was more than 100 µM.

Turning to `COC(=O)[C@]1(C)CCC[C@@]2(C)[C@@H]3CC[C@@H]4C[C@@]3(CC[C@@H]21)C(=O)[C@H]4CCc1ccccc1`, the IC50 was more than 100 µM.

As to `COC(=O)[C@]1(C)CCC[C@@]2(C)[C@@H]3CC[C@@H]4C[C@@]3(CC[C@@H]21)C[C@H]4/C=N/O`, the IC50 turned out to be 35 µM.
